Activity calls are given as the source filed them.

Data set [1] has as its target T1, 5-hydroxytryptamine receptor 7 (Homo sapiens, UniProt P34969). Put plainly: Displacement of [3H]-5-CT from human 5-HT7b receptor expressed in HEK293 cells after 1 hr by microbeta counting analysis. Format: cell-based. The method, boiled down:
(§1)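 Membranes from stably transfected HEK293 or CHO-K1 cells, homogenized, centrifuged twice at 35,000g, with 15 min at 37 °C in between. Receptor-specific Tris-HCl buffers with MgCl2, plus EDTA, pargyline or ascorbate as applicable. Incubated 1 h at 37 °C (5-HT1A at room temperature), filtered, and bound radioactivity counted.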
A general note: Displacement assays read how much labelled ligand stays bound in the presence of the test substance.

Data set [2] addresses T2, 5-hydroxytryptamine receptor 1A (Homo sapiens, UniProt P08908).
T2 sequence (P08908 whole entry): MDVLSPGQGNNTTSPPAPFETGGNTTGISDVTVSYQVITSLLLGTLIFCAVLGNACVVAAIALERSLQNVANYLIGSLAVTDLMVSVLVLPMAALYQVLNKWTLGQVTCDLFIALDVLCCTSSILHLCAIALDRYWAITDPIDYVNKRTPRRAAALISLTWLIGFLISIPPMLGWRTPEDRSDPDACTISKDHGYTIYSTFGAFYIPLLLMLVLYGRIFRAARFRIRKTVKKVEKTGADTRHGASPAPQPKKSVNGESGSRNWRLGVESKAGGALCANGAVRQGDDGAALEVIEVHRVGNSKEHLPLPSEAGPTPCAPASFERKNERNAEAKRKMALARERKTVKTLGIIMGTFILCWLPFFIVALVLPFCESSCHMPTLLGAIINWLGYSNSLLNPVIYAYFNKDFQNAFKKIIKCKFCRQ
Put plainly: Displacement of [3H]-8-OH-DPAT from human 5-HT1A receptor expressed in HEK293 or CHO-K1 cells after 1 hr by microbeta counting analysis. Format: cell-based. The method, boiled down:
as §1

For a further data set, the species on record is Homo sapiens. As to the kind of experiment: Selectivity ratio of Ki for human 5-HT1A receptor to Ki for human 5-HT7b receptor.
The target in data set [3] is 5-hydroxytryptamine receptor 6 (Homo sapiens, UniProt P50406). As to the kind of experiment: Displacement of [3H]-LSD from human 5-HT6 receptor expressed in HEK293 or CHO-K1 cells after 1 hr by microbeta counting analysis. The class given is cell-based. The method, boiled down:
as §1

In data set [4] the target is 5-hydroxytryptamine receptor 2A (Homo sapiens, UniProt P28223). As to the kind of experiment: Displacement of [3H]-Ketanserin from human 5-HT2A receptor expressed in HEK293 or CHO-K1 cells after 1 hr by microbeta counting analysis. The class given is cell-based. In short, it runs like this: as §1
5-hydroxytryptamine receptor 2A, sequence (P28223 whole entry): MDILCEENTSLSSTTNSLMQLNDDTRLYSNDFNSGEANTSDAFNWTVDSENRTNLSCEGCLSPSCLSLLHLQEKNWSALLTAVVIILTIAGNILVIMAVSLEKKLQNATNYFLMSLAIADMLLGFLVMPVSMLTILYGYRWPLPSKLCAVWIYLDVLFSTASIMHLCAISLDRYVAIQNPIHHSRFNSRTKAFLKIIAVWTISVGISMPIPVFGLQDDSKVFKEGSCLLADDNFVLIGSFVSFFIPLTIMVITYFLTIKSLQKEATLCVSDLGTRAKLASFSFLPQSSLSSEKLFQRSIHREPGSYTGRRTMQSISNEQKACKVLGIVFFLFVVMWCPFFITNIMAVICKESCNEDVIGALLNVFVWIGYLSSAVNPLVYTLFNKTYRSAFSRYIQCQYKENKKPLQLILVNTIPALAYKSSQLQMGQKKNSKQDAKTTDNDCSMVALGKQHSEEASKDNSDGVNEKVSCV
In a further data set the target is D(2) dopamine receptor (Homo sapiens, UniProt P14416). As to the kind of experiment: Displacement of [3H]-Raclopride from human dopamine D2L receptor expressed in HEK293 or CHO-K1 cells after 1 hr by microbeta counting analysis. The class given is cell-based. The method, boiled down:
as §1

Data set [5] concerns the target T1, 5-hydroxytryptamine receptor 7. As to the kind of experiment: Antagonist activity at human 5-HT7b receptor expressed in HEK293 cells assessed as inhibition of 5-CT induced cAMP accumulation after 30 mins by LANCE based TR-FRET assay. The class given is functional, cell-based. In short, it runs like this: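 Stable 5-HT7 HEK293 cells in DMEM with 10% dialysed FBS and G418, harvested at 90% confluence, washed in warm PBS, and resuspended in HBSS/5 mM HEPES/0.5 mM IBMX/0.1% BSA. Compound incubated with cells for 30 min at room temperature against 5-CT (10 nM). Cells lysed with Eu-cAMP/ULight-anti-cAMP for 1 h at room temperature, then LANCE cAMP read-out. Triplicate at 8 concentrations.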

For data set [6], the target named is Sodium-dependent serotonin transporter (Homo sapiens) (UniProt P31645). As to the kind of experiment: Displacement of [3H]imipramine from recombinant human SERT at 1 uM after 60 mins by scintillation counting analysis relative to control. In short, it runs like this: (§2)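 Transporter and α1-adrenergic binding run externally by Eurofins Cerep using their standard protocols. Reported as % inhibition of control specific binding.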
Sodium-dependent serotonin transporter (Homo sapiens), sequence (P31645 whole entry, looked up): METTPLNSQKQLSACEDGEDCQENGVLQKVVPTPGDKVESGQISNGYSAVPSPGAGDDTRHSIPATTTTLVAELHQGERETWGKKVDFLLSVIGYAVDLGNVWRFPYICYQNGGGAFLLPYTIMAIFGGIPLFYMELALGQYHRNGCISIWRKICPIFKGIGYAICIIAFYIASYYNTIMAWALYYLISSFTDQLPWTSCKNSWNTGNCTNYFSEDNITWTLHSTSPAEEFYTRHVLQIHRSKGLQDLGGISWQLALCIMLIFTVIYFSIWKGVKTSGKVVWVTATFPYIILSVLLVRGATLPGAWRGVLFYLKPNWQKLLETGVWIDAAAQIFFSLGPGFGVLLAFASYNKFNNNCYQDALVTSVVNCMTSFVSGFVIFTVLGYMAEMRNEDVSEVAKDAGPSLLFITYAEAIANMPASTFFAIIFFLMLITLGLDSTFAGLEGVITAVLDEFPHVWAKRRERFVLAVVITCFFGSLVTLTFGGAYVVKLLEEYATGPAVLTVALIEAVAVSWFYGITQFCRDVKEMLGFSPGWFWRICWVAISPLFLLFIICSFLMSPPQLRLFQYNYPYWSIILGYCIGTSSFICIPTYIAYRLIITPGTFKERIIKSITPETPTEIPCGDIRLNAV

Data set [7] deals with Sodium-dependent dopamine transporter (Homo sapiens) (UniProt Q01959). As to the kind of experiment: Displacement of [3H]BTCP from recombinant human DAT at 1 uM after 120 mins by scintillation counting analysis relative to control. The method, boiled down: as §2
Sodium-dependent dopamine transporter (Homo sapiens), sequence (Q01959 whole entry): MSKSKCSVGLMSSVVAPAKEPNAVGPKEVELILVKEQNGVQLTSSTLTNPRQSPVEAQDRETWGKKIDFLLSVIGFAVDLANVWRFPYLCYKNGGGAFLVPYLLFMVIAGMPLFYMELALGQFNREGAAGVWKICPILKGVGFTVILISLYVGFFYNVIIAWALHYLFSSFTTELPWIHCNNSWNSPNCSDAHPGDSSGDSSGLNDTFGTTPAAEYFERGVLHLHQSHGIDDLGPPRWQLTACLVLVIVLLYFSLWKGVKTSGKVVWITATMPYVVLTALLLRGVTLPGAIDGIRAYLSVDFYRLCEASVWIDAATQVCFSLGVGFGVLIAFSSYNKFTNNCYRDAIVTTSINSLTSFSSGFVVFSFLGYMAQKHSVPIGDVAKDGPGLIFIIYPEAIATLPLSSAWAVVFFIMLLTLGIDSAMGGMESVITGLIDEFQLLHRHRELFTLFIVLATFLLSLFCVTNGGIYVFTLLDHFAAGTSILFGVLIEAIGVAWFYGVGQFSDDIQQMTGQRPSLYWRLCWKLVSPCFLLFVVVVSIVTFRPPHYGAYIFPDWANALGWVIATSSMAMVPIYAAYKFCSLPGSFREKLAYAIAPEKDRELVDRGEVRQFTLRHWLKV
Data set [8] concerns the target Sodium-dependent noradrenaline transporter (Homo sapiens) (UniProt P23975). As to the kind of experiment: Displacement of [3H]nisoxetine from recombinant human NET at 1 uM after 120 mins by scintillation counting analysis relative to control. The method, boiled down:
as §2

Data set [9] relates to Mus musculus. Put plainly: Antidepressant-like activity in Swiss albino mouse assessed as decrease in immobility time at 0.625 to 2.5 mg/kg measured during last 4 mins of 6 mins test by forced swim test relative to control. Format: functional. The arrangement: scale not given: the % may be the effect or the level left. In short, it runs like this:
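Porsolt swim test in male Swiss albino mice (22–26 g), 7–10 per dose, each used once, run 09:00–14:00 by a blinded observer. Drugs in distilled water, i.p. at 10 ml/kg: escitalopram 30 min before test, others 60 min. Immobility scored during the last 4 min of a 6 min swim at 23–25 °C. One-way ANOVA with Bonferroni vs vehicle.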

Data set [10] relates to Mus musculus. As to the kind of experiment: Antidepressant-like activity in C57BL/6J mouse assessed as increase in force of fights at 2.5 mg/kg measured during 6 mins session by tail suspension test. Format: functional, organism-based. In short, it runs like this:
(§3)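 Male C57BL/6J mice (22–26 g), 7–9 per group. Compound in distilled water, i.p. at 10 ml/kg, 60 min before test. Mice suspended by tail from a strain-gauge hook for 6 min. Struggling episodes, average event force and immobility (force below 0.20 N threshold) recorded automatically. One-way ANOVA with Bonferroni; mean ± SEM.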

Data set [11] relates to Mus musculus. Put plainly: Antidepressant-like activity in C57BL/6J mouse assessed as decrease in immobility time at 2.5 mg/kg measured during 6 mins session by tail suspension test. Format: functional, organism-based. In short, it runs like this: as §3
Data set [12] concerns Mus musculus. Put plainly: Antidepressant-like activity in C57BL/6J mouse assessed as increase in number of fight episodes at 1.25 mg/kg measured during 6 mins session by tail suspension test. Format: functional, organism-based. In short, it runs like this: as §3
For a further data set, the system named is Rattus norvegicus. As to the kind of experiment: Cognitive enhancement effect in Sprague-Dawley rat memory impairment model assessed as reversal of natural forgetting impairment administered ip 30 mins prior to test measured after 24 hrs by novel object recognition test. Format: functional, organism-based. The method, boiled down:
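Male Sprague–Dawley rats (about 250 g), handled and acclimatized. Habituated to an open field arena (25 lx) for 5 min, 24 h before testing. Two 3-min trials (T1, T2) separated by a 24 h inter-trial interval. Drug given i.p. 30 min before T1. Object exploration video-tracked; discrimination index = (EB−EA)/(EA+EB).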

For data set [13], the system named is Mus musculus. As to the kind of experiment: Antidepressant-like activity in Swiss albino mouse assessed as decrease in immobility time at 0.312 mg/kg cotreated with 0.625 mg/kg of escitalopram measured during last 4 mins of 6 mins test by forced swim test relative to control. Format: functional. The arrangement: scale not given: the % may be the effect or the level left. The method, boiled down: (§4)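 Male Swiss albino mice, 7–10 per group. Test compound (i.p., 60 min pre-test) co-given with reboxetine or bupropion (60 min) or escitalopram (30 min), all in distilled water at 10 ml/kg. Placed in a water cylinder (10 cm water, 23–25 °C) for 6 min; immobility scored over the last 4 min by a blinded observer. Two-way ANOVA with Bonferroni.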

For data set [14], the system named is Mus musculus. Put plainly: Antidepressant-like activity in Swiss albino mouse assessed as decrease in immobility time at 0.312 mg/kg cotreated with 1.25 mg/kg of bupropion measured during last 4 mins of 6 mins test by forced swim test. The class given is functional, organism-based. In short, it runs like this:
as §4

In data set [15] the test system is Mus musculus. As to the kind of experiment: Toxicity in mouse assessed as effect on spontaneous locomotory activity at 0.312 to 2.5 mg/kg, ip administered 60 mins prior to testing measured for 6 mins. Format: organism-based. To be noted: in vivo, 0.1 h. In short, it runs like this:
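Swiss albino or C57BL/6J mice habituated 30 min in activity cages. Ambulation counted from 2–6 min (matching the swim test) or over 6 min (matching the tail suspension test) with an infrared multi-channel activity monitor. Dosing i.p. as for the behavioral tests.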

For data set [16], the target named is Adrenergic receptor alpha-1 (Homo sapiens) (UniProt P35348+P25100+P35368). Put plainly: Binding affinity to alpha1-adrenergic receptor (unknown origin) at 1 uM relative to control. The class given is protein assay. In short, it runs like this: as §2
For data set [17], the system named is Mus musculus. Put plainly: Antidepressant-like activity in C57BL/6J mouse assessed as increase in number of fight episodes at 0.625 to 1.25 mg/kg measured during 6 mins session by tail suspension test. The class given is functional, organism-based. The method, boiled down: as §3
In data set [18] the test system is Mus musculus. As to the kind of experiment: Antidepressant-like activity in C57BL/6J mouse assessed as decrease in immobility time at 1.25 mg/kg measured during 6 mins session by tail suspension test. Format: functional, organism-based. The method, boiled down:
as §3

T1 sequence (P34969 whole entry): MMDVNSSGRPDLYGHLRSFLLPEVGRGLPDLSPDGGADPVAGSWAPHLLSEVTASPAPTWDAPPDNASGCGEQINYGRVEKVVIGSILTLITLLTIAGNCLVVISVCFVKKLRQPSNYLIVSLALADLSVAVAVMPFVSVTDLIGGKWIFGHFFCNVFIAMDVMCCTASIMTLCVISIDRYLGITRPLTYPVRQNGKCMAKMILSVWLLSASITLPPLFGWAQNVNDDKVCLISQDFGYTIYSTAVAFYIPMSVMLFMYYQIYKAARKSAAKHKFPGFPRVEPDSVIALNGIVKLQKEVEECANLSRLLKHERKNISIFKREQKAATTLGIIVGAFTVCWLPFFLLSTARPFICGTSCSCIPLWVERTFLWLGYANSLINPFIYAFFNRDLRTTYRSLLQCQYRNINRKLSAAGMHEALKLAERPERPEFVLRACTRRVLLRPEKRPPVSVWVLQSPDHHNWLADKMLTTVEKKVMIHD
5-hydroxytryptamine receptor 6, sequence (P50406 whole entry): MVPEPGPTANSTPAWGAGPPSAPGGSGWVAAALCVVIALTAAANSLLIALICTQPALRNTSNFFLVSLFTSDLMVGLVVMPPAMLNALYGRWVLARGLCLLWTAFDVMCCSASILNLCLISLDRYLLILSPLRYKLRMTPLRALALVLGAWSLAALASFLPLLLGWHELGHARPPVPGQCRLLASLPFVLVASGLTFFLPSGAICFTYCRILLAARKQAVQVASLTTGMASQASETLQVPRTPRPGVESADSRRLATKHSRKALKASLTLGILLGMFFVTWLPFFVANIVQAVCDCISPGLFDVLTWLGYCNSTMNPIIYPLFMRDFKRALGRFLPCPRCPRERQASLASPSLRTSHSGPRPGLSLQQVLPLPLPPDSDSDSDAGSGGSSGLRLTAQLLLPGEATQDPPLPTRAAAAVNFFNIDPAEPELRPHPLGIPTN
Sodium-dependent noradrenaline transporter (Homo sapiens), sequence (P23975 whole entry): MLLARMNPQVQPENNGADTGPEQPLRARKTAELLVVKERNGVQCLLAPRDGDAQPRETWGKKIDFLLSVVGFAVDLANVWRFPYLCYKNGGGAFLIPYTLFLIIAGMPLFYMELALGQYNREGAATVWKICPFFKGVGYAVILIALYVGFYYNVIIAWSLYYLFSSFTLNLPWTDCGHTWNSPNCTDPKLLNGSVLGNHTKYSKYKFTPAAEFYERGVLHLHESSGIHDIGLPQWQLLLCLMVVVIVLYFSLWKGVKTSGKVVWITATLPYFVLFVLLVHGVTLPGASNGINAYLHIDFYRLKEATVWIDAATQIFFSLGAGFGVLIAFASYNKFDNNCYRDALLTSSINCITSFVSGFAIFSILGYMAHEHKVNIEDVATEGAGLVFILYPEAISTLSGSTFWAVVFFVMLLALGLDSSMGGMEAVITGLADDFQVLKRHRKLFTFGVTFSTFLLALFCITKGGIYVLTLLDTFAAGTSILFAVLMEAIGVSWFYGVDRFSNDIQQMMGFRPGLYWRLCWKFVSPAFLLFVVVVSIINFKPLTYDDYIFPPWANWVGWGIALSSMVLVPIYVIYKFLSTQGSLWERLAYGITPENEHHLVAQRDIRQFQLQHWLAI
D(2) dopamine receptor, sequence (P14416 whole entry): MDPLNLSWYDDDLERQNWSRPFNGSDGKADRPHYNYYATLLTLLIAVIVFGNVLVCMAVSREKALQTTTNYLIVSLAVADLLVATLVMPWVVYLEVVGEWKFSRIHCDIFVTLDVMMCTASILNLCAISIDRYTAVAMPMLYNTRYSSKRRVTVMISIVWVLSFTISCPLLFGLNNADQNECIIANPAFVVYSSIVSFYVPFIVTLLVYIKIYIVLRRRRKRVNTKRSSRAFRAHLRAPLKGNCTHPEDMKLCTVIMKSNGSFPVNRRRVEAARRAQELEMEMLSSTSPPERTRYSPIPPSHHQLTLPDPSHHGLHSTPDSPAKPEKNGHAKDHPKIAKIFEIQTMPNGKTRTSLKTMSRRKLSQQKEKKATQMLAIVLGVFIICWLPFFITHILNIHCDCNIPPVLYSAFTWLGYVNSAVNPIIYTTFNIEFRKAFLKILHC

For the compound `O=S(=O)(NC1CCN(CCCOc2ccccc2-c2ccccc2)CC1)c1cccc(Cl)c1`, the Ki worked out at 52 nM in data set [1] and 1630 nM in data set [2]. Further, in the data set filed under Homo sapiens, the Ratio Ki stood at 31.

As for `CC(C)c1ccccc1OCC(C)N1CCC(NS(=O)(=O)c2cccc(F)c2)CC1` (stereo not drawn), the Ki in data set [1] was 170 nM; in [2], 962 nM. The Ratio Ki in the data set listed under Homo sapiens was found to be 6.

Take `CC(C)c1ccccc1OCC(O)CN1CCC(NS(=O)(=O)c2cccc(F)c2)CC1` (stereo not drawn): the Ki in data set [1] is 213 nM; in [2] it was 742 nM. The Ratio Ki in the data set listed under Homo sapiens was 4.

With `CC(C)c1ccccc1OCCCN1CCC(NS(=O)(=O)c2cccc(F)c2)CC1`, the Ki amounted to 52 nM in data set [1] and 1790 nM in [2]. For the same compound, the Ratio Ki in the data set listed under Homo sapiens amounted to 34.

For the compound `CC(COc1ccccc1-c1ccccc1)N1CCC(NS(=O)(=O)c2ccc(F)cc2)CC1` (stereo not drawn), the Ki in [1] worked out at 34 nM; in data set [2], 297 nM. Also, the Ratio Ki in the data set listed under Homo sapiens turned out to be 9.

Take `CC(C)c1ccccc1OCCCN1CCC(NS(=O)(=O)c2ccc(F)cc2)CC1`: the Ki in data set [3] worked out at 268 nM; in data set [1], 32 nM; in data set [2], 2080 nM; in data set [4], 1350 nM; at D(2) dopamine receptor it was 328 nM. The Ratio Ki in the data set filed under Homo sapiens was 65. In addition, in data set [5], the Kb came out at 1 nM. Moreover, the Activity in data set [6] was 79%; in data set [7] it was less than 10%; in data set [8], less than 10%; in the data set on Mus musculus [9], 19 - 53%; in the data set on Rattus norvegicus, “Dose-dependent effect”; in the data set with Mus musculus [13] it was 32.6%. Besides, in the data set with Mus musculus [15], the Activity entry was “Non-Toxic”. Moreover, the outcome with Mus musculus [10], with Mus musculus [11], with Mus musculus [12] and in the data set with Mus musculus [14] was Active.

`O=S(=O)(NC1CCN(CC(O)COc2ccccc2-c2ccccc2)CC1)c1cccc(Cl)c1` (stereo not drawn): the Ki in data set [3] was found to be 295 nM; in [1] it was 33 nM; in data set [2], 1330 nM; in data set [4], 2110 nM; on D(2) dopamine receptor it was 343 nM. Further, the Ratio Ki in the data set listed under Homo sapiens is 40. For the same compound, the Kb in data set [5] was 25 nM. Moreover, the Activity is less than 40% in [6]; less than 40% in data set [7]; less than 40% in data set [8]; less than 10% in data set [16]; 28 - 46% in the data set on Mus musculus [9]; “Dose-dependent effect” with Rattus norvegicus. Further, the Activity in the data set with Mus musculus [13] is 25.4%; in the data set on Mus musculus [15], “Non-Toxic”. Further, the result in the data set with Mus musculus [17], with Mus musculus [10], with Mus musculus [11], in the data set with Mus musculus [18] and in the data set on Mus musculus [14] was Active.

Usually Ki stands for the dissociation constant of the complex between target and ligand, obtained from inhibition or displacement. For orientation: Kb means the equilibrium dissociation constant of an antagonist, usually derived from a functional assay.

These data come from ChEMBL document CHEMBL4177556, “Novel 5-HT7R antagonists, arylsulfonamide derivatives of (aryloxy)propyl piperidines: Add-on effect to the antidepressant activity of SSRI and DRI, and pro-cognitive profile” (Bioorg Med Chem, 2017).
